Seven molecules from ChEMBL document CHEMBL2062397, “N-heterocyclic dicarboxylic acids: broad-spectrum inhibitors of metallo-β-lactamases with co-antibacterial effect against antibiotic-resistant bacteria” (Bioorg Med Chem Lett, 2012) can be followed below.

Activity calls are given as the source filed them. The calls are words filed in the database; no cut-off is given here.

Experiment [1] is described as follows: Inhibition of ImiS using imipenem as substrate up to 50 uM incubated for 30 mins prior to substrate addition.
Experiment [2] relates to Staphylococcus aureus. Nature of the experiment: Inhibition of metallo-beta-lactamase in methicillin-resistant Staphylococcus aureus isolate 2 assessed as reduction in vancomycin MIC after 24 hrs by macrobroth dilution assay. The method, boiled down:
(§1)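 Macrobroth twofold dilution in Mueller–Hinton (MH) medium. Each tube held inhibitor stock plus antibiotic from a 1280 µg/ml stock, serially twofold diluted. Final inoculum was 5 × 10⁵ CFU/ml. MIC was read after 24 h at 37 °C, with inhibitor present or absent, in duplicate.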
In general terms: Dilution methods test growth across graded concentrations, often in twofold steps.

The subject of experiment [3] is Escherichia coli BL21(DE3). Nature of the experiment: Inhibition of Imis in Escherichia coli BL21(DE3) assessed as reduction in cefazolin MIC after 24 hrs by macrobroth dilution assay. As to conditions: in the assay text read “imipenem” for “cefazolin”. Also noted: scale not given: the % may be the effect or the level left. The method, boiled down: (§2)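 Macrobroth twofold antibiotic dilutions in Mueller–Hinton medium, tubes with or without inhibitor. Strains were E. coli BL21(DE3) carrying pMSZ02-CcrA, pET-26b-ImiS or pET26b-L1, and K. pneumoniae ATCC 700603. Incubated 37 °C for 24 h; MIC read. Duplicate.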

In experiment [4] the test system is Escherichia coli BL21(DE3). In words: Inhibition of L1 in Escherichia coli BL21(DE3) assessed as reduction in cefazolin MIC after 24 hrs by macrobroth dilution assay. The method, boiled down: as §2
Experiment [5] has as its system Staphylococcus aureus. Nature of the experiment: Inhibition of metallo-beta-lactamase in methicillin-resistant Staphylococcus aureus isolate 1 assessed as reduction in vancomycin MIC after 24 hrs by macrobroth dilution assay. The method, boiled down:
as §1

Experiment [6] has as its system Escherichia coli BL21(DE3). In words: Inhibition of CcrA in Escherichia coli BL21(DE3) assessed as reduction in cefazolin MIC for after 24 hrs by macrobroth dilution assay. More on the design: scale not given: the % may be the effect or the level left. The method, boiled down: as §2
Experiment [7] is described as follows: Competitive inhibition of CcrA using cezafolin as substrate incubated for 30 mins prior to substrate addition by Lineweaver-burk plot analysis. The method, boiled down: (§3)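 Purified CcrA (Bacteroides fragilis) or L1 (S. maltophilia), over-expressed. Cefazolin substrate at several concentrations, inhibitor concentration varied from 0. Enzyme and inhibitor preincubated 30 min. Run in 50 mM Tris pH 7.0 at 25 °C with UV–Vis spectrophotometric read-out. Inhibition mode from Lineweaver–Burk plots; Ki determined.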

In experiment [8] the test system is Staphylococcus aureus. In words: Inhibition of metallo-beta-lactamase in methicillin-resistant Staphylococcus aureus isolate 2 assessed as reduction in cefazolin MIC after 24 hrs by macrobroth dilution assay. The method, boiled down: as §1
For experiment [9], the system named is Staphylococcus aureus. Nature of the experiment: Inhibition of metallo-beta-lactamase in methicillin-resistant Staphylococcus aureus isolate 1 assessed as reduction in cefazolin MIC after 24 hrs by macrobroth dilution assay. The method, boiled down: as §1
In another experiment the test system is Klebsiella pneumoniae. Nature of the experiment: Inhibition of metallo-beta-lactamase in Klebsiella pneumoniae ATCC 700603 assessed as reduction in cefazolin MIC after 24 hrs by macrobroth dilution assay. The method, boiled down:
as §2

The nature of experiment [10]: Competitive inhibition of L1 using cezafolin as substrate incubated for 30 mins prior to substrate addition by Lineweaver-burk plot analysis. The method, boiled down:
as §3

Experiment [11] is described as follows: Competitive inhibition of ImiS using imipenem as substrate incubated for 30 mins prior to substrate addition by Lineweaver-burk plot analysis.
The nature of experiment [12]: Noncompetitive inhibition of CcrA using cezafolin as substrate incubated for 30 mins prior to substrate addition by Lineweaver-burk plot analysis. The method, boiled down:
as §3

Experiment [13] is described as follows: Noncompetitive inhibition of ImiS using imipenem as substrate incubated for 30 mins prior to substrate addition by Lineweaver-burk plot analysis.
Experiment [14] can be described thus: Inhibition of L1 using cezafolin as substrate up to 50 uM incubated for 30 mins prior to substrate addition.
A short description of experiment [15]: Inhibition of CcrA using cezafolin as substrate up to 50 uM incubated for 30 mins prior to substrate addition.

Usually Ki stands for a measure of affinity in units of concentration, obtained from inhibition or displacement. `O=C(O)C1COC(C(=O)O)N1` (configuration not stated): the inhibition entry in experiment [1] was “inactive”. In addition, the result (in the experiment on Staphylococcus aureus [2]; in [3]; in the experiment with Staphylococcus aureus [5]; in the experiment with Staphylococcus aureus [8]; with Staphylococcus aureus [9]) was inactive. Further, the outcome (in experiment [4]; in [6]; in the experiment with Klebsiella pneumoniae) was Active. The inhibitory constant (Ki) in experiment [7] is 1100 nM; in experiment [10], 1900 nM.
On to `O=C(O)C1CSC(C(=O)O)N1` (configuration not stated) [TIDIACIC], for which the outcome in the experiment with Staphylococcus aureus [2], in the experiment with Staphylococcus aureus [5], with Staphylococcus aureus [8] and in the experiment on Staphylococcus aureus [9] was inactive. In addition, the outcome (in experiment [3]; in [4]; in experiment [6]; in the experiment with Klebsiella pneumoniae) was Active. Further, the results for the Ki in experiment [7], in experiment [11] and in experiment [10] were 640 nM, 7100 nM and 1800 nM, respectively.
In the case of `S=c1[nH]nc(-c2ccncc2)s1`, the outcome (in the experiment on Staphylococcus aureus [2]; in experiment [4]; with Staphylococcus aureus [5]; with Staphylococcus aureus [8]; with Staphylococcus aureus [9]; in the experiment with Klebsiella pneumoniae) was inactive. Also, the Activity in experiment [3] and in experiment [6] was 50% throughout. The Ki in experiment [12] was determined as 5900 nM; in [13], 6800 nM. The inhibition result in experiment [14] is “inactive”.
Consider `Sc1nnc(-c2ccccn2)[nH]1`, for which the inhibition result in experiment [1], in [15] and in [14] was “inactive” in each case. Further, the outcome (in the experiment with Staphylococcus aureus [2]; in experiment [3]; in [4]; with Staphylococcus aureus [5]; in experiment [6]; in the experiment on Staphylococcus aureus [8]) was inactive. The result in the experiment with Staphylococcus aureus [9] and with Klebsiella pneumoniae was inactive.
With `O=C(O)C1CCC(C(=O)O)N1` (configuration not stated), the inhibition result in experiment [1] was “inactive”. Besides, the outcome (with Staphylococcus aureus [2]; in [3]; with Staphylococcus aureus [5]; in the experiment with Staphylococcus aureus [8]; in the experiment with Staphylococcus aureus [9]) was inactive. In addition, the outcome (in experiment [4]; in experiment [6]; in the experiment on Klebsiella pneumoniae) was Active. In addition, the inhibitory constant (Ki) amounted to 730 nM in experiment [7] and 690 nM in experiment [10].
Consider `Sc1nnc(-c2ccccn2)s1`, for which the outcome (in the experiment with Staphylococcus aureus [2]; in experiment [4]; in the experiment with Staphylococcus aureus [5]; with Staphylococcus aureus [8]; in the experiment on Staphylococcus aureus [9]; in the experiment with Klebsiella pneumoniae) was inactive. For the same molecule, the Activity in experiment [3] and in experiment [6] was 50% throughout. The Ki in experiment [12] was 5400 nM; in experiment [13], 3500 nM. Besides, the inhibition result in [14] is “inactive”.
On to `Sc1nnc(-c2ccncc2)[nH]1`, for which the inhibition result in [1], in experiment [15] and in experiment [14] was “inactive” each time. Besides, the outcome (in the experiment on Staphylococcus aureus [2]; in experiment [3]; in experiment [4]; in the experiment on Staphylococcus aureus [5]; in experiment [6]; with Staphylococcus aureus [8]) was inactive. The result with Staphylococcus aureus [9] and in the experiment on Klebsiella pneumoniae was inactive.
